Screening results (PubChem)
PP1 counter – PP1-alpha (human) inhibition in PP5 counter-screen; AID 2235; purified PP1alpha, OMFP fluorescence; inhibition, % at 6.7 µM; 320,000 compounds, 0.9% hits;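 active = inhibition above the mean inhibition of all tested compounds plus 3 SD, computed separately for each screening campaign, cut at about 15% in these data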
Target sequence (P62136 whole entry, looked up): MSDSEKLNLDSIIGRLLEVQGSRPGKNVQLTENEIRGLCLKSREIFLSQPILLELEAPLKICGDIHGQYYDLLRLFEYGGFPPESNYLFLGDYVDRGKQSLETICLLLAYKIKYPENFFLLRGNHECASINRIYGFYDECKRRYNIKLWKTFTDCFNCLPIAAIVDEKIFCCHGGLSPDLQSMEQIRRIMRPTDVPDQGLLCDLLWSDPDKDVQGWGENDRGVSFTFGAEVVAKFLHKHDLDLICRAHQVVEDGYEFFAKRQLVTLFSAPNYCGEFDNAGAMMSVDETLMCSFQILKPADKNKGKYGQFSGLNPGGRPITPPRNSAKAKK
Scp-1 inhibitor – inhibitors of human Scp-1 phosphatase. Q9GZU7. Recombinant Scp1, phosphopeptide, malachite green phosphate absorbance. inhibition, % at 20 µM. 340,000 compounds, 0.88% hits;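 active = inhibition above about 50% at 20 µM, limit read from the data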
Target sequence (Q9GZU7 76-261 limits assumed): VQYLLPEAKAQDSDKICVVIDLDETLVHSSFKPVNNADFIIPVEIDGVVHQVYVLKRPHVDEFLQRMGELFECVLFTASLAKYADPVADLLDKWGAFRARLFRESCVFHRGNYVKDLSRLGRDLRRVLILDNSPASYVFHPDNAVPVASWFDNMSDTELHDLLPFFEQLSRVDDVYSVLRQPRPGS
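Assay system: SCP-1 catalytic fragment, aa 76-261 | Buffer or medium: Tris acetate buffer pH 5.5 with MgCl2 and Tween-20 | Compound: One concentration, 20 µM, with 1.0% DMSO | Also added: Phospho 17-mer peptide substrate | Signal: Absorbance at 630 nm | Incubation: 45 min enzyme reaction at room temperature | Measure: % inhibition of SCP-1 phosphate liberation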
STEP inh – inhibitors of human striatal-enriched phosphatase STEP; P54829; recombinant STEP, OMFP fluorogenic substrate, fluorescence; inhibition, % at 20 µM; 360,000 compounds, 0.25% hits; AID 588621;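 active = inhibition at 20 µM, scaled per plate between control wells, above about 37%, limit read from the data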
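Assay system: isolated STEP enzyme. Buffer or medium: pH 6.0 Bis-Tris with DTT and Tween 20. Also added: fluorogenic phosphatase substrate OMFP at 25 µM final. Dosing: 20 µM, 1% DMSO. Timing: 20 min reaction, room temperature, in the dark. Measured by: fluorescence intensity, excitation 480 nm, emission 540 nm. Evaluation: normalized % inhibition.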
LMPTP inh – blocks human LMPTP phosphatase; P24666; recombinant LMPTP-A, OMFP fluorogenic substrate, fluorescence intensity; inhibition, % at 20 µM; 360,000 compounds, 0.22% hits; AID 651560;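 active = compounds that cut the enzyme signal by at least half of the control window in the single-dose screen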
Target sequence (P24666 whole entry, looked up): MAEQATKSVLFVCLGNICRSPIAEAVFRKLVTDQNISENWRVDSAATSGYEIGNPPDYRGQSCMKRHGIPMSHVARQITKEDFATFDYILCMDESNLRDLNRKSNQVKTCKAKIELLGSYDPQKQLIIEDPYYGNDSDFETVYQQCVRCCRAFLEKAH
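test system = LMPTP-A | amount = 0.625 nM LMPTP-A final | reagent = fluorogenic phosphatase substrate OMFP at 400 µM final | incubation = 50 min at room temperature | benchmarks = no-enzyme low control, uninhibited high control | medium = Bis-Tris pH 6.0, DTT, detergent | signal = fluorescence intensity of OMFP turnover product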
PP5 inh – PP5 (human) phosphatase inhibition; 320,000 compounds, 0.18% hits; purified PP5c, OMFP substrate fluorescence; inhibition, % at 6.7 µM; AID 1987;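 active = inhibition above the campaign's mean inhibition across all tested compounds plus 3 SD, cut at about 9.5% in these data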
Scp1 confirm – Scp-1 (human) inhibition, single-dose confirmed. inhibition, % at 20 µM. 2,500 compounds, 61% hits. AID 540281. recombinant SCP-1 catalytic domain, phosphate release, malachite green absorbance. shares compounds with Scp-1 inhibitor
MG interference – counter-screen for Scp-1 inhibitors: colorimetric interference; shares compounds with Scp-1 inhibitor; Colorimetric interference counterscreen, malachite green absorbance 630 nm; apparent inhibition (interference), % at 20 µM; 2,500 tested, under 10 active; AID 540313;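 note: compounds added after enzyme reaction finished so only phosphate colour detection is probed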
Scp1 DSF – validation of human Scp-1 inhibitors by thermal shift binding; shares compounds with Scp-1 inhibitor; Recombinant SCP1, Sypro Orange thermal shift Tm; thermal shift relative to vanadate control, % at 40 µM; 1,500 compounds, 25% hits; AID 540329;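 active = substances whose mean melting-temperature shift, as a percentage of the reference inhibitor's shift, reaches about 5.3%, limit read from the data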
Large screens that a line does not name were inactive (follow-up assays come after a bar, where shown). Most compounds without a hit are left out; they make up all but 1.9% or so of the library.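 Rule for the calls, unless noted: active = inhibition of at least 30% at 20 µM; inactive = the rest.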

Cc1cccc(CCNS(=O)(=O)c2cnc[nH]2)c1	none
COc1ccc(NC(=O)C2CCN(S(=O)(=O)c3ccccc3)CC2)cc1	none
COc1c(O)cc2c(c1O)[C@@H]1O[C@H](CO)[C@@H](O)[C@H](O)C1OC2=O (stereo partly drawn)	none
COc1ccccc1NS(=O)(=O)c1cccc(C(=O)NCC2(N(C)C)CCCCC2)c1	none
COc1ccc(NC(=O)CSc2ncnc3sc(C)cc23)cc1	none
CC(C)c1ccc2oc(-c3ccc(NC(=O)c4ncn[nH]4)cc3)nc2c1	Scp-1 inhibitor 91 | Scp1 confirm 53 | MG interference inactive | Scp1 DSF inactive
CC(=O)N(c1cccc(C(F)(F)F)c1)c1nc(/C=C/C(=O)O)cs1	none
CNc1ccccc1	none
CCn1c(C)c2c([n+]1CC)CC(C)(C)CC2=O	Scp-1 inhibitor 55 | Scp1 confirm 75 | MG interference inactive | Scp1 DSF inactive
COc1ccc2c(c1)OC1=C(C(=O)CCC1)C2C1=C(O)CCCC1=O (stereo not drawn)	none
COc1ccc(CCN2C(=O)CC(N3CCOCC3)C2=O)cc1OC (stereo not drawn)	none
COc1cc(/C=C(\C#N)C(=O)Nc2ccc(SC(F)F)cc2)cc(OC)c1OC	none
O=C(Cn1c(=S)[nH]c2ccccc21)c1ccccc1	none
CCOC(=O)c1sc(NC(=O)C2C3C=CC(C3)C2C(=O)O)nc1C (stereo not drawn)	Scp-1 inhibitor 53.7 | Scp1 confirm 42.1 | MG interference inactive | Scp1 DSF inactive
O=C(/C=C/c1ccc(Cl)c([N+](=O)[O-])c1)Nc1ccc(N2CCCC2)cc1	Scp-1 inhibitor 88.1 | Scp1 confirm 77.3 | MG interference inactive | Scp1 DSF 6.0
N#Cc1ccccc1CN1C(=O)S/C(=C/c2cccn2-c2ccc(C(=O)O)cc2)C1=O	Scp-1 inhibitor 92 | Scp1 confirm 63 | MG interference inactive | Scp1 DSF inactive
CC1CC2C3CCC4=CC(=O)CCC4(C)C3CCC2(C)C1(O)C(=O)CO (stereo not drawn)	Scp-1 inhibitor 58.7 (no result: PP1 counter, PP5 inh) | Scp1 confirm inactive | MG interference inactive
COc1ccc(/C=C/C(=O)Oc2cccc(/C=N/NC(=O)c3cccc(F)c3)c2)cc1	Scp-1 inhibitor 87 | Scp1 confirm 37 | MG interference inactive | Scp1 DSF inactive
Cc1c(C(=O)NCCN2CCOC2=O)oc2c(F)cccc12	none | Scp1 confirm inactive | MG interference inactive
COc1ccc(Br)cc1/C=C(\C(=O)O)c1ccc(S(=O)(=O)N2CCCC2)s1	Scp-1 inhibitor 66.7 (no result: PP1 counter, PP5 inh) | Scp1 confirm 59.9 | MG interference inactive | Scp1 DSF 6.3
O=C(O)COc1ccccc1/C=C1\SC(=S)N(/N=C/c2ccccc2O)C1=O	Scp-1 inhibitor 62.7 | Scp1 confirm 59.0 | MG interference inactive | Scp1 DSF 8.2
O=C(COC(=O)/C=C/c1ccco1)Nc1ccccc1	none
COCCN(C(=O)/C=C/c1ccccc1)c1c(N)n(Cc2ccccc2)c(=O)[nH]c1=O	none
COc1cc(NC(=O)CN(c2cc(C)cc(C)c2)S(=O)(=O)c2c(C)[nH]c(=O)[nH]c2=O)cc(OC)c1	none
O=C(OC1CCOC1=O)c1ccc(Cl)c(S(=O)(=O)N2CCOCC2)c1 (stereo not drawn)	Scp-1 inhibitor 53 | Scp1 confirm inactive | MG interference inactive
Cc1ccc(-n2[nH]c(C)c(/C=N/Nc3ccc([N+](=O)[O-])cc3[N+](=O)[O-])c2=O)cc1C	Scp-1 inhibitor 95, STEP inh 70 | Scp1 confirm 68 | MG interference inactive | Scp1 DSF 11
CC(=O)c1cccc(NC(=O)CCc2nnc3ccc(NCc4ccco4)nn23)c1	Scp-1 inhibitor 58.8 | Scp1 confirm 43.0 | MG interference inactive | Scp1 DSF inactive
O=C(/C(=C(\O)c1ccccc1)c1ncc[nH]1)c1ccccc1	none
S=C(Nc1ccc2nccnc2c1)N1CCCC1	none
Cc1noc(C)c1S(=O)(=O)N(C)C[C@H]1Oc2ccc(NS(=O)(=O)c3ccc(F)cc3)cc2C(=O)N([C@H](C)CO)C[C@@H]1C	none (no result: PP1 counter, PP5 inh)
O/N=C/c1ccc2cccc(O)c2n1	none
Cc1c(C(=O)O)sc2nc(/C=C/c3ccccc3OC(F)F)[nH]c(=O)c12	none
Cn1cc(C(=O)N/N=C/c2cccs2)c2ccccc21	none
Cc1cccc(NC(=O)CCc2nc3sc4c(c3c(=O)[nH]2)CCCC4)c1	none
O=C1OC(c2cccs2)=N/C1=C\c1ccc(-c2ccccc2Cl)o1	none (no result: PP1 counter, PP5 inh)
CCCCN(C(=O)C1CC(=O)N(Cc2ccc(C)cc2)C1)c1c(N)n(CC(C)C)c(=O)[nH]c1=O (stereo not drawn)	none | Scp1 confirm inactive | MG interference inactive
COc1ccc(S(=O)(=O)N2CCN(C(=O)c3cc4c(s3)CCC4)CC2)cc1	Scp-1 inhibitor 84.3, LMPTP inh 56.9 (no result: PP1 counter, PP5 inh) | Scp1 confirm 67.9 | MG interference inactive | Scp1 DSF inactive
Cc1nnn(-c2nonc2N)c1C(=O)N/N=C/c1ccccc1O	Scp-1 inhibitor 51.0 | Scp1 confirm 63.5 | MG interference inactive | Scp1 DSF inactive
O=C(COC(=O)c1cccs1)NCc1ccco1	Scp-1 inhibitor 97 | Scp1 confirm 64 | MG interference inactive | Scp1 DSF inactive
COc1cc2cnc(-c3ccccc3)c(-c3cc(OC)c(OC)c(OC)c3)c2cc1OC	Scp-1 inhibitor 61.3 | Scp1 confirm 37.1 | MG interference inactive | Scp1 DSF inactive
Cc1nn(-c2ccccn2)c2c1C(c1ccccc1Cl)C1=C(N2)c2ccccc2C1=O (stereo not drawn)	none
CSc1nnc(-c2cc[n+](C)cc2)n1CCO	Scp-1 inhibitor 66 | Scp1 confirm inactive | MG interference inactive
O=C(COc1ccccc1)Nc1ccc(S(=O)(=O)N2CCCCCC2)cc1	none
Cc1cccc(NC(=O)CNC(=O)c2cccc(-n3cccc3)c2)c1C	Scp-1 inhibitor 73.2 | Scp1 confirm 75.2 | MG interference inactive | Scp1 DSF inactive
CCCc1cc(=O)oc2cc(OCC(=O)NC(Cc3c[nH]c4ccc(O)cc34)C(=O)O)c(Cl)cc12 (stereo not drawn)	Scp-1 inhibitor 55 | Scp1 confirm 51 | MG interference inactive | Scp1 DSF 11
Cc1ccc(S(=O)(=O)N(C)C[C@@H]2Oc3ccc(NS(=O)(=O)c4ccccc4)cc3CC(=O)N([C@@H](C)CO)C[C@H]2C)cc1	Scp-1 inhibitor 50 (no result: PP1 counter, PP5 inh) | Scp1 confirm inactive | MG interference inactive
Cc1ccc(NC(=O)CN(C)C(=O)c2cccc(-n3cccc3)c2)cc1	Scp-1 inhibitor 91.2 (no result: PP1 counter, PP5 inh) | Scp1 confirm 72.0 | MG interference inactive | Scp1 DSF inactive
COc1cc(/C=N/NC(=S)Nc2cccc(S(=O)(=O)N(C)C)c2)cc(OC)c1O	none
Cc1c(C(=O)O)sc2nc(/C=C/c3cccc(F)c3)[nH]c(=O)c12	Scp-1 inhibitor 81 | Scp1 confirm inactive | MG interference inactive
